# Compound activity from PubChem.
# KDM4C inh: blocks human GASC-1 (KDM4C) demethylase activity; GST-KDM4C 2-372, H3K9me3 peptide, LANCE TR-FRET; inhibition, % at 12.5 µM; actives 0.15% (n = 96,000); Q9H3R0;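 active = mean replicate inhibition above about 25%, with at least 55% of replicates also reaching it, limit read from the data, passing the limit was not always enough; inconclusive = only one of those two conditions met; inactive = neither condition met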
#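 material = GST-tagged GASC-1 (JMJD2C) catalytic fragment, aa 2-372 | amount = enzyme final amount 10 nM | medium = HEPES buffer, pH 7.5, plus ascorbate | also added = H3K9me3 peptide substrate, Fe(II), 2-oxoglutarate | dosing = single dose | times = 30 min demethylation and 1 h detection at room temperature | detection = LANCE TR-FRET | read-out basis = Fall in 671/618 emission ratio as inhibition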
# IDH1 mut inh: IDH1 R132H (human) inhibition; IDH1 R132H reductase, diaphorase/resazurin fluorescence, 60 min; inhibition, % at 10 µM; actives 0.18% (n = 70,000); in the data active = inhibition above about 34%; inconclusive = no clear call, values can overlap the other calls; inactive = below about 11%;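 also: 0% = DMSO and 100% = no enzyme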
# Target sequence (O75874 whole entry R132H): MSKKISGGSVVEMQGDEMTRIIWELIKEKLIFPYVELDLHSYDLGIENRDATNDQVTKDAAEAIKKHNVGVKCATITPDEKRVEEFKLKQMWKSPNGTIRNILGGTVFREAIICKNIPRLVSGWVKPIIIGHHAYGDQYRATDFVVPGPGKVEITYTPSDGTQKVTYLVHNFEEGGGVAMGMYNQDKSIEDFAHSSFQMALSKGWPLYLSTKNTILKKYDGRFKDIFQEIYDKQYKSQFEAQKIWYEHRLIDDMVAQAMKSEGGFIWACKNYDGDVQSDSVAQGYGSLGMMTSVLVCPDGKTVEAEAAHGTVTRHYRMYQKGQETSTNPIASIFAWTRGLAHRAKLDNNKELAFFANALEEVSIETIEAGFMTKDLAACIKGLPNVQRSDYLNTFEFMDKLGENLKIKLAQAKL
# Pf Dd2 inh: inhibitors of Plasmodium falciparum Dd2 growth; P. falciparum Dd2 growth, SYBR Green, 72 h; active compounds read low; activity change, % at 10 µM; actives 2.3% (n = 94,000); AID 1159554; in the data active = activity change below about -80%; inconclusive = no clear call, values can overlap the other calls
# T cruzi growth: blocks T. cruzi growth in NIH3T3 culture; T. cruzi beta-gal in NIH3T3, GalScreen luminescence, 90 h; actives 5.9% (n = 77,000); inhibition, % at 8.34 µM;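 active = mean inhibition above about 93%, with at least 55% of replicates each passing it, limit read from the data, passing the limit was not always enough; inconclusive = only one of those two conditions holds; inactive = neither condition holds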
# Active calls of the source: *; ? = inconclusive; . = not tested or not shown. In the library only some 5.8% were active in any assay of this set; here they are far more common.
SMILES,KDM4C inh,IDH1 mut inh,Pf Dd2 inh,T cruzi growth
Cc1noc(C)c1S(=O)(=O)N(C)C[C@H]1OCCCC[C@H](C)Oc2ccc(NC(=O)c3ccccc3)cc2C(=O)N([C@@H](C)CO)C[C@@H]1C,-1.5,.,-86.5*,67.4
C/C=C/c1ccc2c(c1)[C@H]1[C@H](CCN1C(=O)c1cccc(F)c1)[C@H](CO)N2,-0.2,.,-92.8*,.
C[C@@H]1CCCCO[C@H](CN(C)C(=O)Nc2ccc(F)cc2)[C@@H](C)CN([C@@H](C)CO)C(=O)c2cc(NC(=O)C3CCCCC3)ccc2O1,-0.2,.,-86.4*,65.8
COc1ccc2c3c(n(C)c2c1)[C@H](CO)N(Cc1cc(F)ccc1F)CC31CCN(C(C)=O)CC1,0.0,.,-63.7,.
COc1ccc(C)cc1NC(=O)CN(c1cc(Cl)c(Cl)cc1Cl)S(C)(=O)=O,.,0.0,.,.
Cc1cc(C(=O)Nc2cccc3c2O[C@H](CN(C)Cc2ccc(C(F)(F)F)cc2)[C@H](C)CN([C@H](C)CO)C3=O)n(C)n1,-0.6,.,-42.0,18.1
COc1ccc(C#Cc2ccc3c(c2)O[C@@H](CN(C)C(=O)Nc2cccc(OC)c2)[C@@H](C)CN([C@H](C)CO)S3(=O)=O)cc1,-8.7,.,-88.9*,53.0
C[C@@H]1CN([C@H](C)CO)S(=O)(=O)c2ccc(C#C[C@@H](C)O)cc2O[C@H]1CN(C)C(=O)Nc1ccccc1,.,.,-92.2*,76.8
COc1ccccc1C#Cc1ccc([C@@H]2[C@@H](C#N)N(C(=O)C3CCC3)[C@@H]2CO)cc1,-2.0,.,-11.3,80.2
COc1ccc2c3c([nH]c2c1)[C@@H](CO)N(Cc1ccccc1F)CC31CCN(C(=O)C2CCOCC2)CC1,-0.3,.,-91.1*,.
C[C@@H]1CCCCO[C@H](CN(C)S(=O)(=O)c2ccc(Cl)cc2)[C@H](C)CN([C@@H](C)CO)C(=O)c2cc(NC(=O)c3ccccc3)ccc2O1,0.0,2.3,-73.6,100.8
C[C@@H]1CCCCO[C@H](CN(C)Cc2ccc(C(F)(F)F)cc2)[C@H](C)CN([C@@H](C)CO)C(=O)c2cc(NC(=O)c3ccccc3)ccc2O1,-1.8,.,-84.7*,66.6
Cc1cc(C)c(NC(=O)CN(C)S(=O)(=O)c2ccc(Br)cc2)c(C)c1,.,-0.1,.,.
C[C@H](CO)N1C[C@H](C)[C@H](CN(C)Cc2ccc(Oc3ccccc3)cc2)Oc2ccc(N(C)C)cc2CC1=O,0.1,.,-25.0,65.3
Cc1ccc(C)c(N2CCN(C(=O)CN3CC(c4ccccc4)CC3=O)CC2)c1 (stereo not given),.,-0.4,.,.
Cc1ccccc1-c1ccc([C@@H]2[C@H](CO)N3CCCCN(S(=O)(=O)c4cn(C)cn4)C[C@@H]23)cc1,0.7,.,8.9,62.6
C[C@@H]1CCCCO[C@H](CN(C)Cc2ccccc2)[C@H](C)CN([C@@H](C)CO)C(=O)c2cc(NC(=O)Nc3ccc(F)cc3)ccc2O1,-1.1,.,-84.4*,76.0
C[C@H](CO)N1C[C@H](C)[C@@H](CN(C)Cc2ccncc2)Oc2c(NC(=O)CCCCCC(=O)Nc3ccccc3N)cccc2C1=O,-1.5,.,-29.4,46.1
CCC(=O)N1CCC2(CC1)CN(Cc1cccc(Cl)c1)[C@H](CO)c1c2c2ccc(OC)cc2n1C,-1.1,.,-89.0*,.
O=C(O)C[C@@H]1C[C@@H]2c3cc(NC(=O)Nc4ccc(C(F)(F)F)cc4)ccc3O[C@@H]2[C@@H](CO)O1,33.9*,50.4*,12.1,-69.7
COc1cccc(-c2ccc([C@H]3[C@H]4CN(C(=O)NC(C)C)CCCCN4[C@H]3CO)cc2)c1,0.0,.,17.4,91.1
COc1ccccc1-c1ccccc1[C@@H]1[C@@H](C#N)N(C(=O)C2CC2)[C@@H]1CO,0.2,.,-97.6*,.
COc1cccc(-c2ccc3c(c2)O[C@@H](CN(C)C(=O)C2CCC2)[C@@H](C)CN([C@H](C)CO)S3(=O)=O)c1,-0.3,-0.2,10.2,44.0
O=C(Nc1ccccc1)N1C[C@@H]2N[C@H](C1)[C@@H]2c1ccc(/C=C/c2ccccc2)cc1,-3.2,.,-89.4*,.
CCC(=O)N1CCC2(CC1)CN(S(C)(=O)=O)[C@H](CO)c1c2c2ccc(OC)cc2n1C,1.0,.,25.7,.
SMILES,KDM4C inh,IDH1 mut inh,Pf Dd2 inh,T cruzi growth
O=C(C1CCCC1)N1CC(=O)N2[C@H](C1)[C@@H](c1ccc(C#CCc3ccccc3)cc1)[C@@H]2CO,1.4,.,-89.0*,.
COc1ccc(CN(C)C[C@@H]2OCCCC[C@H](C)Oc3ccc(NC(=O)Nc4ccc(F)cc4)cc3C(=O)N([C@H](C)CO)C[C@@H]2C)cc1,-0.4,-0.2,-20.1,64.5
O=C(CC1(O)C(=O)N(Cc2cccc3ccccc23)c2ccccc21)c1ccco1 (stereo not given),.,-0.4,.,.
C[C@@H]1CCCCO[C@@H](CN(C)S(=O)(=O)c2cccs2)[C@@H](C)CN([C@@H](C)CO)C(=O)c2cc(NC(=O)Nc3ccc(C(F)(F)F)cc3)ccc2O1,-0.3,0.8,-87.1*,84.4
COc1ccc(C#Cc2ccc3c(c2)[C@H]2[C@H](CCN2C(=O)C2CCCC2)[C@@H](CO)N3)cc1,-0.5,.,-95.0*,.
CC(C)NC(=O)Nc1cccc2c1O[C@@H](CN(C)Cc1ccc(C(=O)Nc3ccccc3N)cc1)[C@@H](C)CN([C@H](C)CO)C2=O,-0.9,-0.3,-45.0,.
C[C@@H]1CN([C@@H](C)CO)C(=O)c2cccc(NC(=O)NC3CCCCC3)c2O[C@@H]1CN(C)Cc1ccc(C(=O)Nc2ccccc2N)cc1,-1.2,.,-89.9*,65.3
C[C@H](CO)N1C[C@H](C)[C@H](CN(C)Cc2ccc(C(F)(F)F)cc2)OCCCC[C@H](C)Oc2ccc(NS(C)(=O)=O)cc2C1=O,-0.1,-5.1,-10.2,-58.9
Cn1nc(CC(=O)Nc2ccc(Oc3ccccc3)cc2)c2ccccc2c1=O,.,0.5,.,.
CCOC(=O)c1ccc(NC(=O)CSc2nc3sc4c(c3c(=O)n2C)CCCC4)cc1,.,0.3,.,.
C[C@@H]1CCCCO[C@H](CN(C)C(=O)Nc2ccc(F)cc2)[C@H](C)CN([C@H](C)CO)C(=O)c2cc(NS(=O)(=O)c3ccccc3)ccc2O1,0.3,1.3,-90.8*,60.0
C=CCNC(=O)c1c(NC(=O)C2COc3ccccc3O2)sc2c1CCCC2 (stereo not given),.,1.7,.,.
C[C@@H]1CN([C@@H](C)CO)C(=O)c2cccc(NC(=O)c3cnccn3)c2O[C@@H]1CN(C)Cc1ccc(-c2ccccc2)cc1,1.3,.,-86.9*,36.3
C[C@H]1CCCCO[C@@H](CN(C)Cc2ccccc2)[C@@H](C)CN([C@@H](C)CO)C(=O)c2cc(NC(=O)Nc3ccc(F)cc3)ccc2O1,-2.7,-0.2,-86.0*,84.5
COc1ccccc1NC(=O)N[C@@H]1CC[C@H](CCn2cc(C3(O)CCCC3)nn2)O[C@H]1CO,0.2,-0.4,-27.8,16.5
COc1ccc2c3c([nH]c2c1)[C@H](CO)N(Cc1ccccc1F)CC31CN(C(=O)C2CCCC2)C1,-0.7,.,-87.0*,.
COc1ccc(NC(=O)N(C)C[C@H]2OCCCC[C@@H](C)Oc3ccc(N(C)C)cc3C(=O)N([C@@H](C)CO)C[C@H]2C)cc1,4.1,.,-83.2*,37.1
C[C@@H]1CN([C@H](C)CO)C(=O)c2cc(NC(=O)Nc3ccccc3)ccc2O[C@@H](C)CCCCO[C@@H]1CN(C)C(=O)C1CCCCC1,.,-1.3,-86.4*,73.3
